From ChEMBL document CHEMBL1136888, “Design, synthesis, and biological evaluation of novel diarylalkyl amides as TRPV1 antagonists” (Bioorg Med Chem, 2009) come the findings set out here.

Structures are written as SMILES.

Sequence of Transient receptor potential cation channel subfamily V member 1 (O35433 whole entry): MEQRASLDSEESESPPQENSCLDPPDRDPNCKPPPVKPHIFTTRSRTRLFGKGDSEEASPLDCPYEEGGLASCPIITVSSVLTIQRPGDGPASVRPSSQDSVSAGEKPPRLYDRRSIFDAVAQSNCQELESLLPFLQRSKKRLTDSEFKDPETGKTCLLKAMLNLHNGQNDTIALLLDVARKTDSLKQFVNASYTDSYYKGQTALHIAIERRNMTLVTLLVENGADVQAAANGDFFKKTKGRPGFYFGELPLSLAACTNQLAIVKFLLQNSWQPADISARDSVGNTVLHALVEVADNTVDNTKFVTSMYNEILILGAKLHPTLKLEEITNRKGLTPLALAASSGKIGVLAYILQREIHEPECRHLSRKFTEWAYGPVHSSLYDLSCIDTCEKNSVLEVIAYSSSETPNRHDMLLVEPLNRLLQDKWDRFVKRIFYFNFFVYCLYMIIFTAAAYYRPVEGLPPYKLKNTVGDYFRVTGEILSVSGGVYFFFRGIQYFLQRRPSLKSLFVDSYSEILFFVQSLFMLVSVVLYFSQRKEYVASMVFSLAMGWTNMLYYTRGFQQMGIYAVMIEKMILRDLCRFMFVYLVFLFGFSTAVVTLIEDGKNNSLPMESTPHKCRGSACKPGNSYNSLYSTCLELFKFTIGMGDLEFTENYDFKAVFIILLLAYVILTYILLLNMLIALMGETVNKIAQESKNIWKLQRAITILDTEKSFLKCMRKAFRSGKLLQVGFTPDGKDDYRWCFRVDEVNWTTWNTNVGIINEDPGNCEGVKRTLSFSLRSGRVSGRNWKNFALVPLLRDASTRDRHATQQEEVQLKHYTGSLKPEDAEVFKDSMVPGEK

This assay concerns the target Transient receptor potential cation channel subfamily V member 1 (Rattus norvegicus, UniProt O35433). Briefly: Antagonist activity at TRPV1 in Sprague-Dawley rat DRG neuron assessed as reduction of capsaicin-stimulated 45Ca2+ uptake. The format is functional. The method in brief: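 Neonatal Sprague-Dawley rat DRG neurons (all spinal levels) dissociated with collagenase/trypsin and cultured 3 days with C6 glioma-conditioned medium. Washed in HEPES (10 mM, pH 7.4) Ca/Mg-free HBSS. Exposed to 45Ca2+ plus 0.5 µM capsaicin with compound for 10 min at room temperature. Cells washed, SDS-lysed, scintillation counted.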
In the case of `CC1(C)Cc2cc(CCC(=O)NCc3ccc(NS(C)(=O)=O)c(F)c3)ccc2O1`, the half-inhibitory concentration (IC50) was more than 10000 nM.
With `CC(C)(C)Oc1ccc(CCC(=O)NCc2ccc(NS(C)(=O)=O)c(F)c2)cc1` the figure was more than 10000 nM; with `CC1(c2ccc(CCC(=O)NCc3cc(F)c(NS(C)(=O)=O)c(C#N)c3)cc2)CC1`, 210 nM.
With `CC(C)(C)c1cc(/C=C/C(=O)NCc2ccc(NS(C)(=O)=O)c(F)c2)c2c(c1)CCO2` the figure was 1500 nM.
With `CC(C)(C)c1ccc(CCC(=O)NCc2ccc(NS(C)(=O)=O)c(F)c2)cc1` the figure was 170 nM.
As for `CS(=O)(=O)Nc1ccc(CNC(=O)CCc2cc(C(F)(F)F)cc(C(F)(F)F)c2)cc1F`, the IC50 amounted to 2500 nM.
With `CS(=O)(=O)Nc1ccc(CNC(=O)CCc2ccc(C(F)(F)F)cc2)cc1F` the figure was 4600 nM; with `CC(C)(C)c1cc2c(c(CCC(=O)NCc3ccc(NS(C)(=O)=O)c(F)c3)c1)OCC2`, 5000 nM.
With `CC1(C)CCC(C)(C)c2cc(/C=C/C(=O)NCc3ccc(NS(C)(=O)=O)c(F)c3)ccc21` the figure was 340 nM; with `CC(C)(C)c1ccc(CNC(=O)NCc2ccc(NS(C)(=O)=O)c(F)c2)cc1`, 710 nM; with `CC1(C)CCc2cc(/C=C/C(=O)NCc3ccc(NS(C)(=O)=O)c(F)c3)ccc2O1`, 1400 nM.
Then `CC1(C)CCc2cc(CCC(=O)NCc3ccc(NS(C)(=O)=O)c(F)c3)ccc2O1`, with 7200 nM; and `CC(C)(C)c1ccc(CCC(=O)NCc2cc(F)c(NS(C)(=O)=O)c(C#N)c2)cc1`, with 85 nM.
With `CS(=O)(=O)Nc1ccc(CNC(=O)CCc2ccc(CC3CC3)cc2)cc1F`, the 50% inhibitory concentration (IC50) came to 360 nM.
With `CS(=O)(=O)Nc1ccc(CNC(=O)CCc2ccc(Br)cc2)cc1F` the figure was more than 10000 nM; with `CC1(C)CCC(C)(C)c2cc(CCC(=O)NCc3cc(F)c(NS(C)(=O)=O)c(C#N)c3)ccc21`, 57 nM.
Regarding `CC1(c2ccc(/C=C/C(=O)NCc3ccc(NS(C)(=O)=O)c(F)c3)cc2)CC1`, the IC50 was found to be 390 nM.
Then `CC1(C)Cc2cc(/C=C/C(=O)NCc3ccc(NS(C)(=O)=O)c(F)c3)ccc2O1`, with 4300 nM; and `CC(C)(C)c1cc2c(c(CCC(=O)NCc3ccc(NS(C)(=O)=O)c(F)c3)c1)OCCC2`, with 280 nM; and `CC1(C)CCC(C)(C)c2cc(CCC(=O)NCc3ccc(NS(C)(=O)=O)c(F)c3)ccc21`, with 180 nM.
With `CS(=O)(=O)Nc1ccc(CNC(=O)/C=C/c2ccc(I)cc2)cc1F` the figure was more than 10000 nM; with `CS(=O)(=O)Nc1ccc(CNC(=O)CCc2ccccc2)cc1F`, more than 10000 nM; with `CC(C)(C)c1ccc(CNC(=O)CCc2ccc(NS(C)(=O)=O)c(F)c2)cc1`, 2800 nM.
Then `CC(C)Cc1ccc(CCC(=O)NCc2ccc(NS(C)(=O)=O)c(F)c2)cc1`, with 640 nM; and `CC(C)(C)c1cc(CCC(=O)NCc2ccc(NS(C)(=O)=O)c(F)c2)cc(C(C)(C)C)c1`, with 200 nM.
Take `CC(C)Oc1ccc(CCC(=O)NCc2ccc(NS(C)(=O)=O)c(F)c2)cc1`: the IC50 was more than 10000 nM.
Then `CC(C)(C)c1cc(/C=C/C(=O)NCc2ccc(NS(C)(=O)=O)c(F)c2)c2c(c1)CCCO2`, with 920 nM.

Usually IC50 stands for the point on the concentration scale where inhibition reaches its midpoint.
